Bioassay records from PubChem.
EBNA-1 inhibitor – blocks EBNA-1 binding to DNA | EBNA-1 DNA binding, fluorescence polarization | inhibition, % at 14.8 µM | 0.34% of 300,000 active; in the data active = inhibition above about 28%
Fh CTSL1 inh – blocks F. hepatica cathepsin L1 in PFM18AAP counter-screen; inhibition, % at 5.96 µM; 0.49% of 300,000 active; recombinant F. hepatica cathepsin L1, Z-Leu-Arg-MCA fluorescence;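 active = inhibition above the mean of all tested compounds plus 3 SD, set per screening campaign, cut at about 17% in these data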;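 also: 0% = plate median of test compound wells and 100% = 1 µM Z-Phe-Ala-diazomethylketone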
HCV NS3 hel inh – inhibitors of Hepatitis C virus NS3 helicase | NS3 helicase DNA unwinding, Cy5 molecular beacon fluorescence | inhibition, % at 10.9 µM | 0.56% of 290,000 active | AID 1800;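 active = inhibition above the mean of all tested compounds plus 3 SD, set per campaign, cut at about 35% in these data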;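 also: 0% = DMSO wells and 100% = thioflavine S control wells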
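Material: hepatitis C virus NS3 helicase domain fragment enzyme; measured by: Cy5 fluorescence, 0 and 60 min reads; control set: DMSO and thioflavine S; incubation: 60 min unwinding reaction at 25 °C after ATP addition; read-out basis: % inhibition from 60/0 min fluorescence ratio, DMSO 0%, thioflavine S 100%; repeats: singlicate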
ZTA counter – blocks Epstein-Barr virus ZTA, an EBNA-1 counter-screen | ZTA-DNA binding, fluorescence polarization | 0.15% of 320,000 active | AID 2234 | inhibition, % at 11 µM; in the data active = inhibition above about 33%
Target sequence (P03206 whole entry, looked up): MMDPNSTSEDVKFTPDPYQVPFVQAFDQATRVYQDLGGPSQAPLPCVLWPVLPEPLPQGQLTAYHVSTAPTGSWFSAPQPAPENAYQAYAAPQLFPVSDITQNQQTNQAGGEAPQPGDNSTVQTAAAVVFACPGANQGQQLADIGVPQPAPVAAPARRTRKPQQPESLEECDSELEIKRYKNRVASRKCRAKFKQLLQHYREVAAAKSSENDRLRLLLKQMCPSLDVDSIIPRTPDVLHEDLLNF
Zta DNA confirm – EBV ZTA DNA binding inhibition, confirmation; shares compounds with ZTA counter; Zta-ZRE DNA binding, fluorescence polarization; inhibition, % at 11.1 µM; 30% of 320 active; AID 2361;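 active = mean inhibition across triplicate runs above the hit threshold derived for the original primary screen, cut at about 33% in these data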;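 also: 0% = Zta with DMSO and 100% = wells lacking Zta protein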
EBNA-1 counter – counter-screen for ZTA inhibitors: EBNA-1 DNA binding inhibition. inhibition, % at 14.8 µM. 320 tested, under 10 active. AID 2362. fluorescence polarization. shares compounds with ZTA counter; call rule not given here
* hit, by the source's call; x = no result given. An excerpt weighted towards active compounds, which were near 1.4% of everything screened.

SMILES	EBNA-1 inhibitor	Fh CTSL1 inh	HCV NS3 hel inh	ZTA counter	Zta DNA confirm	EBNA-1 counter
CC(C)c1ccc(NC(=O)COc2ccc(S(=O)(=O)N3CCOCC3)cc2)cc1	2.5	0.6	9.0	35.5*	18.4	-9.6
C#CCOCCOCCOCCNc1nc(N2CCN(C(=O)CCCCCCCCCCNC(=O)[C@H](CCCCN)n3cc(C[C@@H](C)CC)nn3)CC2)nc(N2CCN(C(=O)CCCCCCCCCCNC(=O)[C@@H]([C@H](C)O)n3cc(C)nn3)CC2)n1	-1.2	0.5	x	49.6*	32.9	-7.6
Cn1c(/C=C/c2cccc(Br)c2)nc2ccccc2c1=O	-13.6	15.6	0.7	0.1	x	x
Cc1cccc(NC(=O)CCNC(=O)c2ccco2)c1	3.2	-4.6	5.0	44.4*	4.1	-8.7
CN(C)C(=O)CCCCCCCCC(=O)N(C)C	7.6	1.6	-4.8	33.1*	8.3	0.5
CC(C(=O)O)n1nnc2ccccc21 (centres undefined)	-6.6	5.1	16.1	-10.2	x	x
Cc1ccc(-c2nc(-c3ccccn3)sc2CC(=O)O)cc1	8.4	0.4	0.3	10.8	x	x
CCN1CCN(C(=O)/C=C/c2cccc(Cl)c2)CC1	-4.1	4.4	5.1	8.0	x	x
Cc1ccc(-n2nc(C(=O)NCc3ccco3)c3c4ccccc4n(C)c3c2=O)cc1	15.5	-1.8	-1.0	45.4*	0.7	22.4
Cc1cc(C)c(NC(=O)COC(=O)c2ccc([N+](=O)[O-])s2)c(C)c1	-18.9	6.8	-0.7	-0.2	x	x
COc1cccc(NC(=S)N2CCc3cc(OC)c(OC)cc3C2)c1	-5.4	-0.5	2.9	47.9*	-7.7	-1.9
O=[N+]([O-])c1c(Nc2ccccc2O)ccc2nonc12	-1.8	4.3	13.6	-11.3	x	x
Cc1ccc(C(=O)Nc2ccc(C(=O)N/N=C/c3ccncc3)cc2)cc1	-1.7	-2.4	-1.8	47.2*	45.1*	-8.3
Cc1ccc(/C=N/NC(=O)c2ccncc2)cc1	-6.5	-5.7	13.2	-3.7	x	x
Cc1cccc(C(=O)Nc2nc3ccc(S(C)(=O)=O)cc3s2)c1	x	x	25.8	x	x	x
COc1cc(NC(=O)c2csc(N)n2)cc(C(=O)Nc2cccc(C(F)(F)F)c2)c1	7.3	5.7	x	41.2*	6.0	-3.8
CC1(OC(=O)C2CCCC2)C(=O)C=C2C=C(c3ccsc3)N(CCCCO)C=C2C1=O (centres undefined)	0.4	8.9	x	-6.3	x	x
